Measurements published in ChEMBL document CHEMBL1955718, “Discovery of new orally effective analgesic and anti-inflammatory hybrid furoxanyl N-acylhydrazone derivatives” (Bioorg Med Chem, 2012).

Legend:
[1] = Cytotoxicity against human HT-29 cells expressing NF-kappaB-hrGFP assessed as highest non-cytotoxic dose for 100% cell survival after 24 hrs by MTT assay; assay type: cell-based; settings: read-out: Activity
How it was run: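 HT-29 cells stably carrying pNF-κB-hrGFP, seeded at 0.5 × 10^6/mL in DMEM with 10% FBS, grown 24 h at 37 °C, 5% CO2. Compounds added in DMSO (<0.5% v/v final) at 12.5–400 µM for 24 h. Viability by MTT reduction (2 h), formazan dissolved in DMSO/glycine buffer, read at 560 nm.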

HT-29 [2] = assay: Pro-inflammatory activity in NFkappaB-GFP transfected human HT-29 cells at 25 to 400 uM after 24 hrs by propidium iodide staining-based flow cytometric analysis; assay type: ADME, cell-based; settings: ht-29, 24 h
How it was run: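 Reporter HT-29-NF-κB-hrGFP cells given compound alone, without TNF-α, for 18–24 h at 37 °C after the same 2 h pre-incubation. GFP-positive live (propidium iodide-excluding) cells counted by flow cytometry; IL-8 in supernatant measured by bead-based flow cytometry.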

[3] = Cytotoxicity against mouse […] cells after 48 hrs by MTT assay; assay type: cell-based
How it was run: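 J774 macrophages in DMEM (4 mM L-glutamine, 10% heat-inactivated FBS) were seeded at 1 × 10^5 cells/well and grown for 48 h at 37 °C, 5% CO2. They were then exposed to compounds at 25–400 µM for 48 h. MTT (0.1 mg/mL final) was added for 3 h, formazan was dissolved in DMSO/glycine buffer pH 10.5, and absorbance was read at 560 nm to give an IC50.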

HT-29 [4] = assay: Inhibition of TNFalpha-induced NF-kappaB activation expressed in human HT-29 cells coexpressing hrGFP at 100 uM after 24 hrs by propidium iodide staining-based flow cytometric analysis relative to control; assay type: cell-based
How it was run: (§1)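 HT-29 cells stably expressing NF-κB-driven hrGFP given compound (DMSO <0.5%) for 2 h at the maximum non-cytotoxic concentration, then TNF-α at 3 ng/mL final for 18–24 h. Cells trypsinised and stained with propidium iodide; 5000 events gated on FSC/SSC. The %GFP-positive among PI-excluding live cells is normalised to TNF-α/DMSO control, ± SD.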

Glycine max = assay: Inhibition of soybean lipoxygenase using arachidonic acid as substrate at 50 uM
How it was run: (§2)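 Soybean 15-lipoxygenase kit assay, arachidonic acid substrate, H2O2 as lipoxygenating agent in 0.1 M Tris-HCl pH 7.4. Single-point screen at 50 µM. IC50 found by varying concentration over 10–100 µM. Quercetin at 4 µM as positive control; duplicate means; Student t-test.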

HT-29 [5] = assay: Inhibition of NF-kappaB activation expressed in human HT-29 cells assessed as inhibition of TNFalpha-stimulated IL8 release at 400 uM after 24 hrs by flow cytometric analysis relative to control; assay type: cell-based
How it was run: (§3)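 Reporter HT-29-NF-κB-hrGFP cells pretreated 2 h with compound (DMSO <0.5%) at the highest concentration with 100% survival, then stimulated with TNF-α (3 ng/mL final) for 18–24 h at 37 °C. IL-8 in clarified supernatant measured by flow cytometric bead assay (500 events). Expressed as % of TNF-α/DMSO control ± SD; thalidomide as reference.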

[6] = Inhibition of soybean lipoxygenase using arachidonic acid as substrate; parameters: species or system Glycine max; how it was run: as §2
[7] = Induction of NO release in 0.1 M Tris-HCl and 0.1 mM DTPA at pH 8.3 measured for 20 mins in presence of cysteine; assay type: physicochemical; settings: buffer, pH 8.3, 20 min
How it was run: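 Electrochemical NO detection with an ISO-NOP sensor. Compounds in DMSO added to 0.1 M Tris-HCl, 0.1 mM DTPA at pH 7.4 or 8.3. Cysteine (300 or 100 µM) added and NO recorded for 20 min at 25 or 37 °C; compound:Cys ratio 1:1 at 25 °C, with 3:1 and 37 °C runs also made.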

HT-29 [8] = assay: Inhibition of TNFalpha-induced NF-kappaB activation expressed in human HT-29 cells coexpressing hrGFP at 400 uM after 24 hrs by propidium iodide staining-based flow cytometric analysis relative to control; assay type: cell-based; how it was run: as §1
Mus musculus = assay: Analgesic activity in albino mouse assessed as inhibition of acetic acid-induced abdominal constriction at 100 umol/kg, po administered 1 hr before acetic acid challenge measured after 60 mins relative to control; assay type: functional; settings: Abdomen
How it was run: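 Albino mice of both sexes (18–23 g) were dosed orally as a suspension in 5% arabic gum in saline, with vehicle controls. After 1 h they received 0.6% acetic acid ip (0.1 mL/10 g). Constrictions were counted for 20 min starting 10 min after injection. Data are % inhibition vs vehicle, mean ± SEM, Student t-test.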

Rattus norvegicus = assay: Antiinflammatory activity in albino rat assessed as inhibition of carrageenan-induced paw edema at 100 umol/kg, po administered 1 hr before carrageenan challenge measured after 3 hrs by plethysmometric analysis relative to control; assay type: functional
How it was run: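 Albino rats of both sexes (150–200 g) were dosed orally as a suspension in 1% Tween 80 in saline, with vehicle controls. After 1 h, 0.1 mL 1% carrageenan or saline was injected subplantar. Paw volume was read by glass plethysmometer at 3 h. Edema = carrageenan-paw minus saline-paw volume; % inhibition vs vehicle; Student t-test.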

HT-29 [9] = assay: Inhibition of NF-kappaB activation expressed in human HT-29 cells assessed as inhibition of TNFalpha-stimulated IL8 release at 100 uM after 24 hrs by flow cytometric analysis relative to control; assay type: cell-based; how it was run: as §3

| Compound | MNTC at 24 h [1] [µM] | Activity (HT-29 [2]) | IC50 [3] [µM] | NF-kappaB activity (% of TNF-alpha control) (HT-29 [4]) [%] | inhibition (Glycine max) [%] | inhibition (HT-29 [5]) [%] | IC50 [6] [µM] | Activity [7] [nM/min] | NF-kappaB activity (GFP-positive cells), % of TNF-alpha control (HT-29 [8]) [%] | inhibition in vivo at 100 µmol/kg (Mus musculus) [%] | inhibition in vivo at 100 µmol/kg (Rattus norvegicus) [%] | inhibition (HT-29 [9]) [%] |
| --- | --- | --- | --- | --- | --- | --- | --- | --- | --- | --- | --- | --- |
| Cc1c(/C=N/NC(=O)c2cnn(-c3ccccc3)c2)no[n+]1[O-] (mixture of isomers) | 100 | Non-toxic | 295 | 80 | 0 | – | – | – | – | – | – | – |
| O=C(N/N=C/c1ccc2no[n+]([O-])c2c1)c1ccc2c(c1)OCO2 | 400 | Non-toxic | 141 | – | 55 | 64 | 50 | 0 | 87 | – | – | – |
| COc1ccc(/C=N/NC(=O)c2no[n+]([O-])c2C)cc1O | 400 | Non-toxic | > 400 | – | 58 | 59 | – | – | 117 | – | – | – |
| COc1ccc(/C=N/NC(=O)c2no[n+]([O-])c2C)cc1OC | 400 | Non-toxic | > 400 | – | 0 | 68 | – | – | 120 | 17 | 4 | – |
| Cc1c(C(=O)N/N=C/c2ccc3c(c2)OCO3)no[n+]1[O-] | 100 | Non-toxic | > 400 | 97 | – | – | – | – | – | – | – | 98 |
| Cc1nc2ccccn2c1C(=O)N/N=C/c1no[n+]([O-])c1C | 400 | Non-toxic | > 400 | – | – | 77 | – | – | 120 | – | – | – |
| O=C(N/N=C/c1c(-c2ccccc2)no[n+]1[O-])c1cnn(-c2ccccc2)c1 | 400 | Non-toxic | 42 | – | – | – | – | – | 105 | – | – | – |
| Cc1c(C(=O)N/N=C/c2ccc([N+](=O)[O-])s2)no[n+]1[O-] | 100 | Non-toxic | 68 | 111 | – | – | – | – | – | – | – | – |
| Cc1c(C(=O)N/N=C/c2ccc(Br)cc2)no[n+]1[O-] | 100 | Non-toxic | 162 | 126 | 0 | – | – | – | – | 23 | 0 | 61 |
| Cc1c(C(=O)N/N=C/c2ccco2)no[n+]1[O-] | 100 | Non-toxic | > 400 | 99 | 0 | – | – | – | – | – | – | 82 |
| Cc1c(/C=N/NC(=O)c2ccc3c(c2)OCO3)no[n+]1[O-] | 400 | Non-toxic | 132 | – | – | 106 | – | – | 102 | – | – | – |
| Cc1c(C(=O)N/N=C/c2c(-c3ccccc3)no[n+]2[O-])no[n+]1[O-] | 100 | Non-toxic | > 400 | 122 | – | – | – | – | – | – | – | 77 |
| Cc1c(C(=O)N/N=C/c2ccc([N+](=O)[O-])o2)no[n+]1[O-] | 100 | Non-toxic | 96 | 136 | – | – | – | – | – | 13 | 14 | 48 |
| COc1cc(/C=N/NC(=O)c2no[n+]([O-])c2C)ccc1O | 100 | Non-toxic | > 400 | 149 | 1 | – | – | 0 | – | – | – | 77 |
| O=C(N/N=C/c1ccc2no[n+]([O-])c2c1)c1cnn(-c2ccccc2)c1 | – | Non-toxic | 37 | – | – | – | – | – | – | – | – | – |
| Cc1nc2ccccn2c1C(=O)N/N=C/c1ccc2no[n+]([O-])c2c1 | 400 | Non-toxic | > 400 | – | – | 76 | – | – | 104 | – | – | – |
| Cc1c(C(=O)N/N=C/c2ccc3no[n+]([O-])c3c2)no[n+]1[O-] | 400 | Non-toxic | > 400 | – | – | 68 | – | – | 121 | – | – | – |
| Cc1c(C(=O)N/N=C/c2cccs2)no[n+]1[O-] | 100 | Non-toxic | > 400 | 122 | 10 | – | > 100 | – | – | 14 | 0 | 75 |
| Cc1c(C(=O)N/N=C/c2ccc(C(F)(F)F)cc2)no[n+]1[O-] | 400 | Non-toxic | > 400 | – | 55 | – | 50 | – | 55 | – | – | – |
| Cc1c(/C=N/NC(=O)c2no[n+]([O-])c2C)no[n+]1[O-] | 100 | Non-toxic | > 400 | 127 | 55 | – | 50 | – | – | 14 | 10 | 65 |
